From ChEMBL document CHEMBL1143996, “Toward the development of chemoprevention agents (III): synthesis and anti-inflammatory activities of a new class of 5-glycylamino-2-substituted-phenyl-1,3-dioxacycloalkanes” (Bioorg Med Chem, 2008) come the findings set out here.

Data set [1] relates to Mus musculus. Kind of data set: Toxicity assessed as tail bleeding in Kunming mouse at 200 mg/kg, po after 60 mins. The settings on record: in vivo, 1 h. The class given is organism-based. Also noted: dose 200 mg/kg, route oral. The essentials: (§1)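 Male mice (18–22 g) given a single oral dose, normal saline vehicle, n = 10. At set times after dosing, mouse restrained in a tube holder with tail protruding and a 2-mm tail cut made. Blood wiped away every 30 s until bleeding stopped; bleeding time recorded in s and compared with pre-dose values.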

Data set [2] relates to Mus musculus. Kind of data set: Toxicity assessed as tail bleeding in Kunming mouse at 200 mg/kg, po after 15 mins. It is filed as organism-based. Further details: dose 200 mg/kg, route oral. The settings on record: in vivo, 0.25 h. The essentials: as §1
In data set [3] the test system is Mus musculus. Kind of data set: Toxicity assessed as tail bleeding in Kunming mouse at 200 mg/kg, po after 5 mins. The class given is organism-based. Also noted: dose 200 mg/kg, route oral. The settings on record: in vivo. The essentials: as §1
The test system of data set [4] is Mus musculus. In words: Toxicity assessed as tail bleeding in Kunming mouse at 200 mg/kg, po after 30 mins. It is filed as organism-based. Also noted: dose 200 mg/kg, route oral. Particulars: in vivo, 0.5 h. The method in brief: as §1
Data set [5] relates to Mus musculus. Kind of data set: Antiinflammatory activity in Kunming mouse assessed as inhibition of xylene-induced ear edema at 20 mg/kg, po. The class given is functional.
In data set [6] the test system is Mus musculus. Kind of data set: Antiinflammatory activity in Kunming mouse assessed as inhibition of xylene-induced ear edema at 30 mg/kg, po. The class given is functional. The method in brief: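 Male Kunming mice, 12 per group (tables give n = 11), dosed orally by gavage as a suspension in 0.5% carboxymethyl cellulose; CMC alone as vehicle control. After 30 min, 0.03 mL xylene applied to both surfaces of the right ear, with the left ear as control.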

As for `C[C@H]1O[C@@H](c2ccc([N+](=O)[O-])cc2)OC[C@H]1NC(=O)CN`, the Time was 2.01 min in the data set on Mus musculus [1], 2.02 min in the data set on Mus musculus [2], 2 min in the data set with Mus musculus [3] and 1.98 min in the data set with Mus musculus [4].
With `NCC(=O)N[C@H]1CCO[C@H](c2ccc(Cl)cc2)OC1`, the Time worked out at 1.99 min with Mus musculus [1], 1.99 min with Mus musculus [2], 2.02 min in the data set on Mus musculus [3] and 2 min in the data set on Mus musculus [4].
With `NCC(=O)N[C@H]1CO[C@@H](c2ccc(Cl)cc2)OC1`, the Time in the data set with Mus musculus [1] was 2 min; with Mus musculus [2], 2.01 min; in the data set with Mus musculus [3], 2.01 min; in the data set with Mus musculus [4], 2 min.
As to `NCC(=O)N[C@H]1CO[C@@H](c2ccc([N+](=O)[O-])cc2)OC1`, the Time is 2.02 min in the data set with Mus musculus [1], 2.01 min in the data set with Mus musculus [2], 2.02 min in the data set on Mus musculus [3] and 2.04 min in the data set on Mus musculus [4].
For the compound `NCC(=O)N[C@H]1CCO[C@H](c2cccc([N+](=O)[O-])c2)OC1`, the Time was 2.02 min in the data set with Mus musculus [1], 2 min in the data set with Mus musculus [2], 2.02 min in the data set with Mus musculus [3] and 2 min with Mus musculus [4].
Take `NCC(=O)N[C@H]1CCO[C@@H](c2ccc([N+](=O)[O-])cc2)OC1`: the Time in the data set on Mus musculus [1] was found to be 1.99 min; with Mus musculus [2], 2.05 min; in the data set with Mus musculus [3], 2 min; with Mus musculus [4], 2 min.
With `C[C@H]1O[C@@H](c2ccc(Cl)cc2)OC[C@H]1N`, in the data set with Mus musculus [5], the inhibition in vivo at 20 mg/kg is 66.7%.
Turning to `NCC(=O)N[C@H]1CCO[C@@H](c2cccc([N+](=O)[O-])c2)OC1`, the Time with Mus musculus [1] is 1.99 min; in the data set with Mus musculus [2], 1.99 min; in the data set on Mus musculus [3], 1.99 min; with Mus musculus [4] it was 2.05 min.
Regarding `NCC(=O)N[C@H]1CCO[C@@H](c2ccc(Cl)cc2)OC1`, the Time with Mus musculus [1] was 2 min; in the data set on Mus musculus [2], 2.01 min; in the data set with Mus musculus [3] it was 1.99 min; with Mus musculus [4], 2.01 min.
For `C[C@H]1O[C@@H](c2ccc([N+](=O)[O-])cc2)OC[C@H]1N`, in the data set with Mus musculus [5], the inhibition in vivo at 20 mg/kg was 78.5%.
With `Cc1ccc([C@H]2OC[C@@H](NC(=O)CN)[C@@H](C)O2)cc1`, the Time in the data set with Mus musculus [1] was 2 min; with Mus musculus [2], 2.04 min; in the data set on Mus musculus [3] it was 2 min; in the data set with Mus musculus [4], 2.02 min.
For the compound `NCC(=O)N[C@H]1CO[C@@H](c2ccccc2)OC1`, the Time was 2.01 min in the data set on Mus musculus [1], 2 min in the data set with Mus musculus [2], 2 min in the data set on Mus musculus [3] and 2.02 min with Mus musculus [4].
Consider `Cc1ccc([C@H]2OC[C@@H](NC(=O)CN)CO2)cc1`, for which the Time turned out to be 2 min with Mus musculus [1], 2 min with Mus musculus [2], 2 min in the data set on Mus musculus [3] and 1.99 min in the data set with Mus musculus [4].
For `CC(=O)Oc1ccccc1C(=O)O` [ASPIRIN], the inhibition in vivo at 30 mg/kg in the data set on Mus musculus [6] amounted to 40.7%.
As to `C[C@H]1O[C@@H](c2cccc([N+](=O)[O-])c2)OC[C@H]1NC(=O)CN`, the Time with Mus musculus [1] was 2 min; with Mus musculus [2] it was 2.01 min; in the data set with Mus musculus [3] it was 2.01 min; in the data set with Mus musculus [4], 1.98 min.
In the case of `NCC(=O)N[C@H]1CO[C@@H](c2cccc([N+](=O)[O-])c2)OC1`, the Time in the data set on Mus musculus [1] is 2.02 min; in the data set with Mus musculus [2], 2 min; in the data set on Mus musculus [3], 2 min; with Mus musculus [4], 2.04 min.
In the case of `NCC(=O)N[C@H]1CCO[C@H](c2ccc([N+](=O)[O-])cc2)OC1`, the Time in the data set with Mus musculus [1] is 1.99 min; in the data set on Mus musculus [2], 2.01 min; in the data set with Mus musculus [3], 2.01 min; with Mus musculus [4] it was 2 min.
Consider `C[C@H]1O[C@@H](c2ccc(Cl)cc2)OC[C@H]1NC(=O)CN`, for which the Time in the data set with Mus musculus [1] stood at 2.01 min; in the data set on Mus musculus [2] it was 2.01 min; in the data set on Mus musculus [3] it was 2.04 min; in the data set on Mus musculus [4] it was 2 min.
For the compound `C[C@H]1O[C@@H](c2ccccc2)OC[C@H]1NC(=O)CN`, the Time with Mus musculus [1] came out at 2.03 min; in the data set with Mus musculus [2], 2 min; with Mus musculus [3], 2.02 min; in the data set with Mus musculus [4], 2.01 min.

In general, inhibition in vivo refers to the relative decrease from the control value, in per cent.
